Assay results published in ChEMBL document CHEMBL1132623, “Structure-based design, synthesis, and biological evaluation of irreversible human rhinovirus 3C protease inhibitors. 4. Incorporation of P1 lactam moieties as L-glutamine replacements” (J Med Chem, 1999).

Assays:
[1] = The 50% cytotoxic concentration was calculated as the concentration of the drug that decreased the percentage of formazan produced in drug-treated,uninfected cells to 50% of that produced in drug free uninfected cells on serotype 14.; format: functional
[2] = target: T1, Neutrophil elastase (Homo sapiens) (UniProt P08246); experiment: % activity against elastase remaining after 10-15 min at 10 uM
T1 sequence (whole entry): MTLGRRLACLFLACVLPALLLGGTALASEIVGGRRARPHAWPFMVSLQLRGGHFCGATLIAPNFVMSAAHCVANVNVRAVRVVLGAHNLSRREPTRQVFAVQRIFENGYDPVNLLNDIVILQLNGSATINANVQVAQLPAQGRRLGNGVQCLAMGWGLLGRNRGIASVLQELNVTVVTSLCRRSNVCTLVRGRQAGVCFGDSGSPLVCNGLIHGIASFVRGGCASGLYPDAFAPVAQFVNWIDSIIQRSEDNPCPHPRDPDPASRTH
How it was run: (§1)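 Purified proteases: human liver cathepsin B, porcine erythrocyte calpain I, human neutrophil elastase, bovine chymotrypsin, human thrombin and bovine trypsin. Each enzyme was incubated with inhibitor for 10-15 min, at 10 µM or at 2 µM where specified. Residual enzyme activity is reported as % remaining.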

[3] = target: T2, Human rhinovirus A protease (Human rhinovirus sp.) (UniProt Q4U254); experiment: The EC90 was calculated as the concentration of drug that increased the percentage of formazan production in drug treated, virus infected cells to 50% of that produced by drug free uninfected cells on human rhinovirus 2.; format: functional
T2 sequence (whole entry): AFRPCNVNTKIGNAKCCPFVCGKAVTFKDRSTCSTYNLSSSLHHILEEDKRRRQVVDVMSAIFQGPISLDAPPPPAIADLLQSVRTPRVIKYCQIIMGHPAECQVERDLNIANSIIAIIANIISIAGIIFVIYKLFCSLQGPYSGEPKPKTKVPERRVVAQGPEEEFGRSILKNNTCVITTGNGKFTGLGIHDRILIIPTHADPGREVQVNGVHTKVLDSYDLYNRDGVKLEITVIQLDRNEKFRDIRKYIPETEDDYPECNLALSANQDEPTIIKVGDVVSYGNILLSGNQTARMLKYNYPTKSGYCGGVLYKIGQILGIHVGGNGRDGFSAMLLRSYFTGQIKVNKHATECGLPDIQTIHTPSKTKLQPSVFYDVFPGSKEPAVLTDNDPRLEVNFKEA

[4] = target: Chymotrypsinogen A (Bos taurus) (UniProt P00766); experiment: Inhibition of Chymotrypsinogen by the compound was measured as % activity of thrombin remaining after 10-15 min at 10 uM; how it was run: as §1
[5] = target: T2, Human rhinovirus A protease (Human rhinovirus sp.); experiment: The EC90 was calculated as the concentration of drug that increased the percentage of formazan production in drug treated, virus infected cells to 50% of that produced by drug free uninfected cells on human rhinovirus-14.; format: functional
[6] = target: Prothrombin (Homo sapiens) (UniProt P00734); experiment: Inhibition of thrombin by the compound was measured as % activity of thrombin remaining after 10-15 min at 10 uM; how it was run: as §1
peptidase = experiment: half life towards biological agent (peptidase); format: ADME
How it was run: (§2)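 Compound at 25 µM in 100 mM potassium phosphate pH 7.4 was preincubated 5 min at 37 °C. Reaction was started with chymotrypsin (5 units/mL) or porcine intestinal peptidase (0.1 units/mL). Aliquots taken at 0 and 60 min were quenched in CH3CN and centrifuged. Parent was quantified by reverse-phase C8 HPLC with UV at 220 nm. 1-Naphthyl butyrate hydrolysis was the peptidase esterase control.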

[7] = target: T2, Human rhinovirus A protease (Human rhinovirus sp.); experiment: The EC90 was calculated as the concentration of drug that increased the percentage of formazan production in drug treated, virus infected cells to 50% of that produced by drug free uninfected cells on human rhinovirus 1A.; format: functional
[8] = target: T3, Calpain-1 catalytic subunit (Homo sapiens) (UniProt P07384); experiment: % activity against calpain 1 remaining after 10-15 min at 10 uM; conditions: Sus scrofa; how it was run: as §1
T3 sequence (whole entry): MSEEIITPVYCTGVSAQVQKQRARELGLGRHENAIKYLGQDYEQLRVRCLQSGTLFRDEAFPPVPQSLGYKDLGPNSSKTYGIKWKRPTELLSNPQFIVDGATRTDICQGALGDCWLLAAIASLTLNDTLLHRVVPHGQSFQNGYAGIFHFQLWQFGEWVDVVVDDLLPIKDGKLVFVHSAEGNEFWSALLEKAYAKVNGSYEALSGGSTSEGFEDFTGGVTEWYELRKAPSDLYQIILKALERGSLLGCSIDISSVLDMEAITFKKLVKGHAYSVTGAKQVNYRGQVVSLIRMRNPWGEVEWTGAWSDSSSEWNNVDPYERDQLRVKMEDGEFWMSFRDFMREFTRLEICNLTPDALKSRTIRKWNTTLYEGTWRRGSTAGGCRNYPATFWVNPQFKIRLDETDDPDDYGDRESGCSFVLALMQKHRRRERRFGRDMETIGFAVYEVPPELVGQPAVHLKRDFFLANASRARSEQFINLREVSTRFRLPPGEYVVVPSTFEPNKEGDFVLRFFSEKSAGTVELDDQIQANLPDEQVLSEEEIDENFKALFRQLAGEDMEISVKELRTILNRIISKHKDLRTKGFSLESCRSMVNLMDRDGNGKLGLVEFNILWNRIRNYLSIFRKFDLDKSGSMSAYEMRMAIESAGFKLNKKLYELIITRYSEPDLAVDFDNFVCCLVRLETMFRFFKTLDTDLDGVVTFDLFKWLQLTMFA

[9] = target: T4, Serine protease 1 (Bos taurus) (UniProt P00760); experiment: Inhibition of trypsin by the compound was measured as % activity of thrombin remaining after 10-15 min at 10 uM; how it was run: as §1
T4 sequence (whole entry): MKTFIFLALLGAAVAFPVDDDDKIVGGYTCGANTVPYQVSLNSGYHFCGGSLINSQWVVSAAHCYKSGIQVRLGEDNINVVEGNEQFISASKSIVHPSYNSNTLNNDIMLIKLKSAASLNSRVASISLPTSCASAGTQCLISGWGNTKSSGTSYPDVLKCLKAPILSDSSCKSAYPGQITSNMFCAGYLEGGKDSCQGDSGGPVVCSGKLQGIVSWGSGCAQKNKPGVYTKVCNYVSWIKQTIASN

[10] = half life towards biological agent (human plasma); format: ADME, organism-based
How it was run: (§3)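 Human plasma (CPDA) or heparinized animal plasma, with rat plasma diluted 1:1 in 100 mM phosphate pH 7.4, and buffer controls, n = 3. Compound was added to 25 µM final at 37 °C and sampled periodically over 1 h. Samples were quenched in CH3CN, centrifuged, dried, reconstituted and analysed by reverse-phase HPLC. 1-Naphthyl butyrate was the esterase control.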

[11] = target: Cathepsin B (Homo sapiens) (UniProt P07858); experiment: Inhibition of cathepsin B by the compound was measured as % activity of thrombin remaining after 10-15 min at 10 uM; how it was run: as §1
[12] = target: T2, Human rhinovirus A protease (Human rhinovirus sp.); experiment: The EC90 was calculated as the concentration of drug that increased the percentage of formazan production in drug treated, virus infected cells to 50% of that produced by drug free uninfected cells on human rhinovirus-10.; format: functional
[13] = half life towards biological agent (rat plasma); format: ADME, cell-free; how it was run: as §3
[14] = half life towards biological agent (dog plasma); format: ADME, organism-based, Canis lupus familiaris; how it was run: as §3
[15] = target: T2, Human rhinovirus A protease (Human rhinovirus sp.); experiment: Irreversible inhibition of human rhinovirus 3C protease
[16] = half life towards biological agent (dithiothreitol 5 mM); format: ADME; conditions: dithiothreitol solution
chymotrypsin = experiment: half life towards biological agent (chymotrypsin); format: ADME; how it was run: as §2
[17] = target: T2, Human rhinovirus A protease (Human rhinovirus sp.); experiment: The kobs/[I] value for the irreversible inhibitors was obtained by reaction initiated by addition of 50 nM 3CP,containing 1 uM substrate and varying inhibitor concentrations on serotype 2.
[18] = target: T4, Serine protease 1 (Bos taurus); experiment: Inhibition of trypsin by the compound was measured as % activity of thrombin remaining after 10-15 min at 2 uM; how it was run: as §1
[19] = target: T3, Calpain-1 catalytic subunit (Homo sapiens); experiment: % activity against calpain 1 remaining after 10-15 min at 2 uM; conditions: Sus scrofa; how it was run: as §1
[20] = Increased percentage of formazan production in drug treated virus infected cells to equal 50% control drug free uninfected cells on serotype 14
[21] = target: T1, Neutrophil elastase (Homo sapiens); experiment: % activity against elastase remaining after 10-15 min at 2 uM; how it was run: as §1
[22] = target: Chymotrypsinogen A (Bos taurus) (UniProt P00766); experiment: Inhibition of Chymotrypsinogen by the compound was measured as % activity of thrombin remaining after 10-15 min at 2 uM; how it was run: as §1
[23] = target: Cathepsin B (Homo sapiens) (UniProt P07858); experiment: Inhibition of cathepsin B by the compound was measured as % activity of thrombin remaining after 10-15 min at 2 uM; how it was run: as §1
[24] = target: Prothrombin (Homo sapiens) (UniProt P00734); experiment: Inhibition of thrombin by the compound was measured as % activity of thrombin remaining after 10-15 min at 2 uM; how it was run: as §1

## CCOC(=O)/C=C/[C@H](CCC(=O)NC)NC(=O)[C@H](Cc1ccccc1)NC(=O)[C@H](CC(C)C)NC(=O)OCc1ccccc1
[1]
  CC50: > 100000 nM

## CCOC(=O)/C=C/[C@H](C[C@@H]1CCNC1=O)NC(=O)[C@@H](CC(=O)[C@@H](NC(=O)c1cc(C)on1)C(C)C)Cc1ccc(F)cc1
[2]
  Activity: 99%
[3]
  EC90: 30 nM
[4]
  Activity: 100%
[5]
  EC90: 20 nM
[6]
  Activity: 100%
peptidase
  half-life: > 1 h
[7]
  EC90: 41 nM
[8]
  Activity: 100%
[9]
  Activity: 100%
[10]
  half-life: > 1 h
[11]
  Activity: 98%
[12]
  EC90: 100 nM
[13]
  half-life: < 2 min
[14]
  half-life: > 1 h
[15]
  K obs / 1: 1.09e+06 M⁻¹ s⁻¹
[16]
  half-life: > 0.5 h
[1]
  CC50: > 100000 nM
chymotrypsin
  half-life: > 1 h

## CCOC(=O)/C=C/[C@H](C[C@@H]1CCNC1=O)NC(=O)[C@H](Cc1ccc(F)cc1)NC(=O)[C@@H](NC(=O)c1cc(C)on1)C(C)(C)C
[2]
  Activity: 96%
[4]
  Activity: 97%
[6]
  Activity: 101%
[8]
  Activity: 100%
[9]
  Activity: 95%
[11]
  Activity: 81%
[15]
  K obs / 1: 980000 M⁻¹ s⁻¹
[1]
  CC50: > 100000 nM

## CCOC(=O)/C=C/[C@H](CCC(=O)N(C)C)NC(=O)[C@H](Cc1ccccc1)NC(=O)[C@H](CC(C)C)NC(=O)OCc1ccccc1
[1]
  CC50: > 100000 nM

## CCOC(=O)/C=C/[C@H](C[C@H]1CCNC1=O)NC(=O)[C@H](Cc1ccccc1)NC(=O)[C@H](CC(C)C)NC(=O)OCc1ccccc1
[15]
  K obs / 1: 18000 M⁻¹ s⁻¹
[1]
  CC50: > 100000 nM

## CCOC(=O)/C=C/[C@H](C[C@@H]1CCCNC1=O)NC(=O)[C@@H](CC(=O)[C@@H](NC(=O)c1cc(C)on1)C(C)C)Cc1ccc(F)cc1
[15]
  K obs / 1: 500000 M⁻¹ s⁻¹
[1]
  CC50: > 100000 nM

## CCOC(=O)/C=C/[C@H](C[C@@H]1CCNC1=O)NC(=O)[C@H](Cc1ccccc1)NC(=O)[C@@H](NC(=O)OCc1ccccc1)C(C)C
[15]
  K obs / 1: 500000 M⁻¹ s⁻¹
[1]
  CC50: > 100000 nM

## CCOC(=O)/C=C/[C@H](C[C@@H]1CCNC1=O)NC(=O)[C@H](Cc1ccccc1)NC(=O)[C@H](CC(C)C)NC(=O)OCc1ccccc1
[17]
  K obs / 1: 31000 M⁻¹ s⁻¹
[15]
  K obs / 1: 257000 M⁻¹ s⁻¹
[1]
  CC50: > 100000 nM

## CCOC(=O)/C=C/[C@H](CCC(N)=O)NC(=O)[C@@H](CC(=O)[C@@H](NC(=O)c1cc(C)on1)C(C)C)Cc1ccc(F)cc1
[3]
  EC90: 280 nM
[7]
  EC90: 630 nM

## CCOC(=O)/C=C/[C@H](C[C@@H]1CCCNC1=O)NC(=O)[C@H](Cc1ccc(F)cc1)NC(=O)[C@@H](NC(=O)c1cc(C)on1)C(C)C
[15]
  K obs / 1: 900000 M⁻¹ s⁻¹
[1]
  CC50: > 100000 nM

## CCOC(=O)/C=C/[C@H](CCC(N)=O)NC(=O)[C@H](Cc1ccccc1)NC(=O)[C@H](CC(C)C)NC(=O)OCc1ccccc1
[18]
  Activity: 98%
[19]
  Activity: 100%
[20]
  EC50: 540 nM
[21]
  Activity: 92%
[22]
  Activity: 96%
[23]
  Activity: 39%
[24]
  Activity: 101%
[1]
  CC50: > 320000 nM

## CCOC(=O)/C=C/[C@H](CN1CCNC1=O)NC(=O)[C@H](Cc1ccccc1)NC(=O)[C@H](CC(C)C)NC(=O)OCc1ccccc1
[15]
  K obs / 1: 10900 M⁻¹ s⁻¹
[1]
  CC50: > 100000 nM

## CCOC(=O)/C=C/[C@H](C[C@@H]1CCCNC1=O)NC(=O)[C@H](Cc1ccccc1)NC(=O)[C@H](CC(C)C)NC(=O)OCc1ccccc1
[15]
  K obs / 1: 239000 M⁻¹ s⁻¹
[1]
  CC50: > 100000 nM

## CCOC(=O)/C=C/[C@H](C[C@@H]1CCNC1=O)NC(=O)[C@H](Cc1ccc(F)cc1)NC(=O)[C@@H](NC(=O)c1cc(C)on1)C(C)C
[2]
  Activity: 100%
[3]
  EC90: 50 nM
[4]
  Activity: 101%
[5]
  EC90: 40 nM
[6]
  Activity: 103%
[7]
  EC90: 140 nM
[8]
  Activity: 100%
[9]
  Activity: 100%
[11]
  Activity: 96%
[12]
  EC90: 140 nM
[15]
  K obs / 1: 1.5e+06 M⁻¹ s⁻¹
[1]
  CC50: > 100000 nM
